Results: publication PMC11959361 (RSC Advances, 2025)

Assays:
[1] = system: MCF7 (human breast cancer) cell line; test: MTT cytotoxicity assay, MCF7; format: cell-based; details: MCF7, 24 h
How it was run: (§1)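 Cells seeded at 5000 per well in Eagle's MEM with 10% fetal calf serum, 2 mM L-glutamine, penicillin and streptomycin, then held 24 h at 37 °C, 5% CO2. Serial concentrations of test compound in DMSO were added for 24 h, with PTX and DOX as references. MTT was added for 4 h at 37 °C. Formazan was dissolved in ethanol and read at 570 nm. Percent inhibition was computed against control and blank.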

[2] = system: C26 (colon carcinoma) cell line; test: MTT cytotoxicity assay, C26; format: cell-based; details: 24 h
How it was run: as §1

[3] = system: BAEC (bovine aorta endothelial) normal cell line; test: MTT cytotoxicity assay, BAEC normal cells; format: cell-based; details: 24 h with compound, IC50 ± SEM
How it was run: as §1

[4] = system: MCF7 and C26 cell lines; test: MTT cytotoxicity, stated over both cancer cell lines together; format: cell-based; details: Homo sapiens, MCF7, read-out: IC50 over MCF7 and C26
How it was run: as §1

[5] = system: MCF7, A549 (non-small cell lung cancer) and HDFs (non-cancerous human dermal fibroblasts); details: doxorubicin value compared for healthy cells ref 20; cited from earlier work

COc1ccc(Nc2nc(Cl)nc(Cl)n2)cc1 [1c, 4,6-Dichloro-N-(4-methoxyphenyl)-1,3,5-triazin-2-amine]
IC50 [1]: 1.77 ± 0.05 µM
IC50 [2]: 9.89 ± 0.17 µM

O=[N+]([O-])c1ccc(Nc2nc(Cl)nc(Cl)n2)cc1 [1e, 4,6-Dichloro-N-(4-nitrophenyl)-1,3,5-triazin-2-amine]
IC50 [1]: 10.3 ± 1.51 µM
IC50 [2]: 48.3 ± 1.94 µM

Cc1ccc(Nc2nc(N3CCCCC3)nc(N3CCCCC3)n2)cc1 [2d, 4,6-Di(piperidin-1-yl)-N-(p-tolyl)-1,3,5-triazin-2-amine]
IC50 ([3]; Bos taurus, BAEC, 24 h): 1.84 ± 0.64 µM
IC50 [1]: 6.54 ± 1.16 µM
IC50 [2]: 0.38 ± 0.23 µM

Cc1ccc(Nc2nc(N3CCOCC3)nc(N3CCOCC3)n2)cc1 [3d, 4,6-Dimorpholino-N-(p-tolyl)-1,3,5-triazin-2-amine]
IC50 ([3]; Bos taurus, BAEC, 24 h): 0.57 ± 0.24 µM
IC50 [1]: 22.3 ± 1.49 µM
IC50 [2]: 16.3 ± 2.22 µM

O=[N+]([O-])c1ccc(Nc2nc(N3CCOCC3)nc(N3CCOCC3)n2)cc1 [3e, 4,6-Dimorpholino-N-(4-nitrophenyl)-1,3,5-triazin-2-amine]
IC50 [3]: 86.3 ± 6.79 µM
IC50 ([3]; Bos taurus, BAEC, 24 h): 86.2 µM
IC50 [1]: 13.7 ± 1.96 µM
IC50 [2]: 14.7 ± 1.7 µM

Cc1ccc(Nc2nc(Cl)nc(Cl)n2)cc1 [1d, 4,6-Dichloro-N-(p-tolyl)-1,3,5-triazin-2-amine]
IC50 [1]: 0.2 ± 0.11 µM
IC50 [2]: 9.99 ± 0.59 µM

Clc1ccc(Nc2nc(Cl)nc(Cl)n2)cc1 [1a, 4,6-Dichloro-N-(4-chlorophenyl)-1,3,5-triazin-2-amine]
IC50 [1]: 5.35 ± 1.05 µM
IC50 [2]: 13.5 ± 0.24 µM

Fc1ccc(Nc2nc(Cl)nc(Cl)n2)cc1 [1b, 4,6-Dichloro-N-(4-fluorophenyl)-1,3,5-triazin-2-amine]
IC50 [1]: 7.89 ± 1.8 µM
IC50 [2]: 9.1 ± 0.61 µM

O=[N+]([O-])c1ccc(Nc2nc(N3CCCCC3)nc(N3CCCCC3)n2)cc1 [2e, N-(4-Nitrophenyl)-4,6-di(piperidin-1-yl)-1,3,5-triazin-2-amine]
IC50 ([3]; Bos taurus, BAEC, 24 h): 315 ± 9.53 µM
IC50 [1]: 26.1 ± 1.86 µM
IC50 [2]: 8.28 ± 1.9 µM

COc1ccc(Nc2nc(N3CCOCC3)nc(N3CCOCC3)n2)cc1 [3c, N-(4-Methoxyphenyl)-4,6-dimorpholino-1,3,5-triazin-2-amine]
IC50 ([3]; Bos taurus, BAEC, 24 h): 2.01 ± 0.59 µM
IC50 [1]: 43.5 ± 4.23 µM
IC50 [2]: 76.8 ± 8.45 µM

Clc1ccc(Nc2nc(N3CCOCC3)nc(N3CCOCC3)n2)cc1 [3a, N-(4-Chlorophenyl)-4,6-dimorpholino-1,3,5-triazin-2-amine]
IC50 ([3]; Bos taurus, BAEC, 24 h): 41.2 ± 2.55 µM
IC50 [1]: 42.4 ± 4.48 µM
IC50 [2]: 1.21 ± 0.47 µM

COc1cccc2c1C(=O)c1c(O)c3c(c(O)c1C2=O)C[C@@](O)(C(=O)CO)C[C@@H]3O[C@H]1C[C@H](N)[C@H](O)[C@H](C)O1 [DOX, Doxorubicin, reference compound]
IC50 ([3]; Bos taurus, BAEC, 24 h): 4.79 ± 0.53 µM
IC50 [4]: 8.06 to 10.5 µM
IC50 [1]: 10.5 ± 0.86 µM
IC50 [2]: 8.06 ± 1.02 µM
IC50 [5]: 0.42 µM

Fc1ccc(Nc2nc(N3CCCCC3)nc(N3CCCCC3)n2)cc1 [2b, N-(4-Fluorophenyl)-4,6-di(piperidin-1-yl)-1,3,5-triazin-2-amine]
IC50 ([3]; Bos taurus, BAEC, 24 h): 21.2 ± 2.4 µM
IC50 [1]: 32.9 ± 4.23 µM
IC50 [2]: 33.6 ± 1.86 µM

Fc1ccc(Nc2nc(N3CCOCC3)nc(N3CCOCC3)n2)cc1 [3b, N-(4-Fluorophenyl)-4,6-dimorpholino-1,3,5-triazin-2-amine]
IC50 ([3]; Bos taurus, BAEC, 24 h): 7.98 ± 0.97 µM
IC50 [1]: 6.19 ± 1.2 µM
IC50 [2]: 24.5 ± 0.86 µM

Clc1ccc(Nc2nc(N3CCCCC3)nc(N3CCCCC3)n2)cc1 [2a, N-(4-Chlorophenyl)-4,6-di(piperidin-1-yl)-1,3,5-triazin-2-amine]
IC50 ([3]; Bos taurus, BAEC, 24 h): 49 ± 3.16 µM
IC50 [1]: 23.6 ± 2.56 µM
IC50 [2]: 47.5 ± 2.86 µM

COc1ccc(Nc2nc(N3CCCCC3)nc(N3CCCCC3)n2)cc1 [2c, N-(4-Methoxyphenyl)-4,6-di(piperidin-1-yl)-1,3,5-triazin-2-amine]
IC50 ([3]; Bos taurus, BAEC, 24 h): 15.1 ± 1.98 µM
IC50 [1]: 50.9 ± 8.54 µM
IC50 [2]: 99.4 ± 14.1 µM

CC(=O)O[C@H]1C(=O)[C@@]2(C)[C@H]([C@H](OC(=O)c3ccccc3)[C@]3(O)C[C@H](OC(=O)[C@H](O)[C@@H](NC(=O)c4ccccc4)c4ccccc4)C(C)=C1C3(C)C)[C@]1(OC(C)=O)CO[C@@H]1C[C@@H]2O [PTX, Paclitaxel, reference compound]
IC50 ([3]; Bos taurus, BAEC, 24 h): 2.67 ± 0.41 µM
IC50 [4]: 2.35 to 4.32 µM
IC50 [1]: 2.35 ± 0.14 µM
IC50 [2]: 4.32 ± 0.52 µM
